Results as given in ChEMBL document CHEMBL1124227, “Effects of sulfur-containing analogues of stearic acid on growth and fatty acid biosynthesis in the protozoan Crithidia fasciculata” (J Med Chem, 1988).

What was measured:
Format in all cases: functional, organism-based
Crithidia fasciculata [1] = experiment: The compound was tested for 50% growth inhibition against Crithidia fasciculata; conditions: read-out: I50
In short: (§1)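 Cultures were set up in 50 mL growth medium with the analogue added and inoculated with about 1 × 10⁷ C. fasciculata. Duplicate flasks were run at each of 3–6 concentrations, with duplicate controls. Flasks were shaken at 25 °C, and growth was followed as absorbance change at 535 nm against uninoculated medium (1.0 = 7 × 10⁷ organisms/mL). Runs ended when controls reached 6 × 10⁷ to 9 × 10⁷ organisms/mL.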

Crithidia fasciculata [2] = experiment: Inhibition of dihydrosterculate synthesis in Crithidia fasciculata.; conditions: read-out: I50
In short: (§2)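 C. fasciculata (about 1 × 10⁷ organisms) was inoculated into 50 mL growth medium containing the analogue, using duplicate flasks at 3–6 concentrations plus duplicate untreated controls. Cultures were shaken at 25 °C until controls reached 6 × 10⁷ to 9 × 10⁷ organisms/mL. Harvested cells gave free fatty acids, which were converted to methyl esters. Dihydrosterculate was measured as % of total fatty acids by capillary GC-FID on BP1 and Supelcowax 10 columns.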

Crithidia fasciculata [3] = experiment: The compound was tested for 50% growth inhibition against Crithidia fasciculata; No inhibition; in short: as §1
Crithidia fasciculata [4] = experiment: Inhibition of dihydrosterculate synthesis in Crithidia fasciculata; No inhibition; in short: as §2

Row | SMILES | IC50 (Crithidia fasciculata [1]) [µM] | IC50 (Crithidia fasciculata [2]) [µM] | I50 (Crithidia fasciculata [3]) | I50 (Crithidia fasciculata [4])
1 | CCCCCCCCCSCCCCCCCC(=O)NCC(O)CO (centres undefined) | > 100 | 8 | – | –
2 | CCCCCCCCSCCCCCCCCC(=O)NCC(O)CO (centres undefined) | 17 | 12 | – | –
3 | CCCCCCCCCCCCCCCCCC(=O)NCC(O)CO (centres undefined) | – | – | Not Active | Not Active
4 | CCCCCCCCC[S+]([O-])CCCCCCCC(=O)O (centres undefined) | > 100 | – | – | Not Active
5 | CCCCCCCCCCSCCCCCCC(=O)O | 0.8 | 0.4 | – | –
6 | CCCCCCCCCSCCCCCCCC(=O)O | > 100 | 0.9 | – | –
7 | CCCCCCCCSCCCCCCCCC(=O)O | 10 | 4 | – | –
8 | CCCCCCCC[S+]([O-])CCCCCCCCC(=O)O (centres undefined) | > 100 | – | – | Not Active
9 | CCCCCCCSCCCCCCCCCC(=O)O | 3 | 3 | – | –
10 | CCCCCCCCCCCCCCCCCC(=O)O [STEARIC ACID] | – | – | – | Not Active
